# Measurements pooled from the literature.
# Compare with care: the assays were run in different laboratories.
host,sample,route,dose,time,notes,concentration,SMILES
female BALB/c mouse,plasma,intraperitoneal,10 mg/kg,1 h,,1290 ng/mL,O=S(=O)(c1ccc(-c2ccc3nccc(Nc4ccncn4)c3c2)cc1)N1CCOCC1
C57BL/6 mouse,plasma,oral,0.3 mg/kg,2 h,,3 nM,COc1cc(F)c([C@@H]2CNC(=O)[C@H]2NC(=O)Nc2ccccc2)c(F)c1
BALB/c mouse,plasma,intravenous,2.5 mg/kg,3 h,,23.9 ng/mL,CC(C)CN(C[C@@H](O)[C@H](Cc1ccccc1)NC(=O)O[C@H]1CO[C@H]2OCC[C@H]21)S(=O)(=O)c1ccc(N)cc1
mouse,brain,intraperitoneal,20 mg/kg,7 days,,0 nM,CC(C)Cc1nn(C)c(=O)c2c(SCCCO)n(Cc3cccc4ccccc34)cc12
female BALB/c mouse,plasma,oral,50 mg/kg,24 h,,79 ng/mL,CC(C)(Nc1nc(-c2ccccn2)nc2ccccc12)c1ccccn1
male Swiss mouse,plasma,oral,30 mg/kg,30 min,single dose,14800 ng/mL,O=C(O)C1CCN(c2ncc(-c3ccc4c(c3)OCCCO4)s2)CC1
CD-1 mouse,lung,intravenous,10 mg/kg,24 h,,15 ng/mL,O=c1nc(N2CCN(CC3CCCCC3)CC2)sc2c([N+](=O)[O-])cc(C(F)(F)F)cc12
female BALB/c mouse,plasma,oral,50 mg/kg,15 min,,2130 ng/mL,c1ccc(-c2nc(N3CCC(c4ccccn4)C3)c3ccccc3n2)nc1 (stereo not drawn)
male Swiss mouse,plasma,oral,30 mg/kg,15 min,single dose,416 ng/mL,CC(C)Oc1cccc(-c2cnc(N3CCC(C(N)=O)CC3)s2)c1
